Test [1] is described as follows: Selectivity expressed as a ratio of affinity against Alpha 1d-Adrenoceptor to that of 5-HT1A receptor.
Test [2] deals with T1, 5-hydroxytryptamine receptor 1A (Homo sapiens) (UniProt P08908).
T1 sequence (whole entry): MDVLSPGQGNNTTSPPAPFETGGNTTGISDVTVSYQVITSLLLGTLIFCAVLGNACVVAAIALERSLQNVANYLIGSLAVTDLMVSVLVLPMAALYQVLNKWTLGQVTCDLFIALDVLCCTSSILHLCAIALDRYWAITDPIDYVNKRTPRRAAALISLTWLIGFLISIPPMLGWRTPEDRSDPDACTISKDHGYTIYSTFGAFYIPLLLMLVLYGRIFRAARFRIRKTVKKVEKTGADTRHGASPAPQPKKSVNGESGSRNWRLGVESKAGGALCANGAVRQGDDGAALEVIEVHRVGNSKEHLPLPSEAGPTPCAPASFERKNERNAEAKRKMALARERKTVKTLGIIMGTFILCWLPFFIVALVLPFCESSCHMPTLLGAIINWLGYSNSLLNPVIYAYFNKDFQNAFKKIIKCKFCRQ
Nature of the test: Potency (pD2) for the stimulation of [35S]GTP-gamma-S, binding on 5-hydroxytryptamine 1A receptor. It is filed as functional. In short, it runs like this:
(§1)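 Membranes of HeLa cells expressing human 5-HT1A, in 20 mM HEPES, 3 mM MgCl2, 120 mM NaCl pH 7.4. Preincubated 20 min at 30 °C with 30 µM GDP and drug (0.1 nM–100 µM) or 5-HT as reference curve. [35S]GTPγS (200–250 pM) then added for 30 min at 30 °C. Nonspecific binding with 10 µM GTPγS. Curves fitted by ALLFIT to give Emax and pD2 (−log EC50).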

Test [3] concerns the target T2, 5-hydroxytryptamine receptor 1A (Homo sapiens, UniProt P08908).
T2 sequence (P08908 whole entry): T1 sequence (whole entry)
Description: Binding affinity on human cloned 5-hydroxytryptamine 1A receptor transfected in human cell lines (He La). It counts as cell-based, Cell line. In short, it runs like this: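 HeLa cells stably expressing human 5-HT1A (genomic clone G-21), grown in DMEM with 10% FCS. […] Nonspecific binding with 10 µM 5-HT. Filtration through PEI-pretreated filters.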

For test [4], the target named is T1, 5-hydroxytryptamine receptor 1A (Homo sapiens). Description: Maximal stimulation was expressed as percentage of the maximal 5-HT response in the [35S]GTP-gamma-S, binding assay on 5-hydroxytryptamine 1A receptor. It counts as functional. In short, it runs like this: as §1
Test [5] can be described thus: Selectivity expressed as a ratio of affinity against Alpha 1A-Adrenoceptor to that of 5-HT1A receptor.

Usually Ki stands for a measure of affinity in units of concentration, obtained from inhibition or displacement. Broadly, the Emax is the size of the effect at its maximum, as opposed to the concentration needed. In the case of `COc1cccc2c1CCCC2CCCN1CCN(c2ccccn2)CC1` (configuration not stated), the Selectivity in test [1] came to 74; in test [5], 4. In addition, in test [2], the pD2 came out at 10.2. The same molecule came in with an inhibition constant Ki in test [3] of 0.08 nM. Besides, the Emax in test [4] came out at 98.2%.
As to `COc1cccc2c1CCCC2CCCNCCOc1ccccn1` (configuration not stated), the Selectivity in test [1] was determined as 55; in test [5], 2. The molecule also yielded a pD2 in test [2] of 10.2. Besides, the Emax in test [4] came out at 86.8%.
Regarding `COc1cccc2c(CCCN3CCN(c4ccccn4)CC3)cccc12`, the Selectivity in test [1] is 4; in test [5], 0.5. Moreover, the pD2 in test [2] is 7.87. In test [4], the Emax came out at 86.3%.
The like results for `COc1cccc2c(CCCNCCOc3ccccn3)cccc12` were, in that order, 97, 17, 8.2 and 48%.

The values above are taken from ChEMBL document CHEMBL1134307, “trans-4-[4-(Methoxyphenyl)cyclohexyl]-1-arylpiperazines: a new class of potent and selective 5-HT(1A) receptor ligands as conformationally constrained analogues of 4-[3-(5-methoxy-1,2,3,4-tetrahydronaphthalen-1-yl)propyl]-1-arylpiperazines” (J Med Chem, 2001).
